ChEMBL document CHEMBL4270536, “Preparation, characterisation and biological evaluation of new N-phenyl amidobenzenesulfonates and N-phenyl ureidobenzenesulfonates inducing DNA double-strand breaks. Part 3. Modulation of ring A” (Eur J Med Chem, 2018)

Legend:
HT-1080 = experiment: Antiproliferative activity against human HT1080 cells after 48 hrs by SRB assay; type: functional, cell-based; details: HT-1080, 48 h
Outline: (§1)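 Cells grown in DMEM with 5% FBS at 37 C; seeded per well at 2.5 x 10^3 (HT-1080), 4.0 x 10^3 (HT-29), 3.0 x 10^3 (M21) or 2.5 x 10^3 (MCF7). Drugs from 40 mM DMSO stock, serial dilutions, final 100 µM to 78 nM, DMSO <0.5%.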

M21 [1] = experiment: Cell cycle arrest in human M21 cells assessed as accumulation at G0/G1 phase at 2 times IC50 after 24 hrs by DAPI staining based flow cytometry relative to control; type: functional
Outline: (§2)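 Flow cytometry in M21 cells seeded in six-well plates, allowed 24 h, then exposed 24 h to drug (2- or 5-fold IC50); DMSO 0.5% control. Trypsinized, PBS-washed, fixed in ice-cold EtOH, stained with 2 mg/mL DAPI in PBS; sub-G1, G0/G1, S and G2/M fractions measured on LSR II cytometer.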

M21 [2] = experiment: Antiproliferative activity against human M21 cells after 48 hrs by SRB assay; type: functional, cell-based; details: M21, 48 h; outline: as §1
M21 [3] = experiment: Cell cycle arrest in human M21 cells assessed as accumulation at G2/M phase at 2 times IC50 after 24 hrs by DAPI staining based flow cytometry relative to control; type: functional; outline: as §2
M21 [4] = experiment: Cell cycle arrest in human M21 cells assessed as accumulation at S phase at 2 times IC50 after 24 hrs by DAPI staining based flow cytometry relative to control; type: functional; outline: as §2
M21 [5] = experiment: Cell cycle arrest in human M21 cells assessed as accumulation at sub-G1 phase at 2 times IC50 after 24 hrs by DAPI staining based flow cytometry relative to control; type: functional; outline: as §2
MCF7 = experiment: Antiproliferative activity against human MCF7 cells after 48 hrs by SRB assay; type: functional, cell-based; details: MCF7, 48 h; outline: as §1
HT-29 = experiment: Antiproliferative activity against human HT-29 cells after 48 hrs by SRB assay; type: functional, cell-based; details: HT-29, 48 h; outline: as §1
[6] = Alkylating activity at DNA (unknown origin) after 90 mins by colorimetric NBP assay; type: functional
Outline: (§3)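 NBP alkylation kinetics (Bardos colorimetric method): 400 nmol drug in 1 mL ethanol mixed with 1 mL NBP (10% v/v in 95% ethanol), 1 mL 50 mM acetate buffer pH 4.3 and 1 mL ethanol, kept on ice, then heated at 80 C in shaking water bath; stopped on ice 5 min after 0, 30, 60, 90 min. Rate constant from linear regression of absorbance curve; chlorambucil as positive control.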

[7] = Alkylating activity at DNA (unknown origin) after 90 mins by colorimetric NBP assay relative to chlorambucil; type: functional; outline: as §3
M21 [8] = experiment: Cell cycle arrest in human M21 cells assessed as accumulation at G2/M phase at 2 times IC50 after 24 hrs by DAPI staining based flow cytometry relative to control
M21 [9] = experiment: Cell cycle arrest in human M21 cells assessed as accumulation at sub-G1 phase at 2 times IC50 after 24 hrs by DAPI staining based flow cytometry relative to control
M21 [10] = experiment: Cell cycle arrest in human M21 cells assessed as accumulation at S phase at 2 times IC50 after 24 hrs by DAPI staining based flow cytometry relative to control
M21 [11] = experiment: Cell cycle arrest in human M21 cells assessed as accumulation at G0/G1 phase at 2 times IC50 after 24 hrs by DAPI staining based flow cytometry relative to control

Row | Structure (SMILES) | IC50 (HT-1080) [µM] | IC50 (MCF7) [µM] | IC50 (HT-29) [µM] | Activity (M21 [1]) [%] | IC50 (M21 [2]) [µM] | Activity (M21 [3]) [%] | Activity (M21 [4]) [%] | Activity (M21 [5]) [%] | K [6] [×10⁻³ /s] | fold change (FC) [7] | Activity (M21 [8]) [%] | Activity (M21 [9]) [%] | Activity (M21 [10]) [%] | Activity (M21 [11]) [%]
1 | CC(=O)Nc1ccc(S(=O)(=O)Oc2ccccc2C(C)C)cc1 | 12 | 16 | 23 |  | 21 |  |  |  | 0.36 | 14 |  |  |  | 
2 | CC(C)C(=O)Nc1cccc(S(=O)(=O)Oc2ccccc2C(C)C)c1 | 16 | 13 | 16 | 54.5 | 17 | 32.5 | 12.9 | 0.1 |  |  |  |  |  | 
3 | CC(=O)Nc1cccc(S(=O)(=O)Oc2ccccc2C(C)C)c1 | 21 | 21 | 27 |  | 31 |  |  |  |  |  |  |  |  | 
4 | O=C(NCCCl)Nc1ccc(S(=O)(=O)Oc2ccccc2I)cc1 |  |  |  |  |  |  |  |  | 0.071 | 75 | 12.2 | 0.1 | 30.9 | 56.8
5 | CC(C)c1ccccc1OS(=O)(=O)c1cccc(NC(=O)C(C)(C)C)c1 | 11 | 14 | 19 | 61.1 | 13 | 18.2 | 20 | 0.7 |  |  |  |  |  | 
6 | O=C(CCCCl)Nc1ccc(S(=O)(=O)Oc2ccccc2I)cc1 | 12 | 6.3 | 9.1 | 42 | 7.2 | 40.7 | 17.1 | 0.2 |  |  |  |  |  | 
7 | CCCCCNC(=O)Nc1ccc(S(=O)(=O)Oc2ccccc2I)cc1 | 6.9 | 5.4 | 6.6 |  | 5.9 |  |  |  |  |  | 23 | 0.1 | 14.7 | 62.2
8 | CCCCCC(=O)Nc1ccc(S(=O)(=O)Oc2ccccc2C(C)C)cc1 | 6.3 | 5.3 | 6.4 | 41.4 | 6.7 | 26.6 | 28.3 | 3.7 |  |  |  |  |  | 

Continued by falling IC50 (HT-1080), values first:

Row | IC50 (HT-1080) [µM] | IC50 (MCF7) [µM] | IC50 (HT-29) [µM] | Structure (SMILES) | Activity (M21 [1]) [%] | IC50 (M21 [2]) [µM] | Activity (M21 [3]) [%] | Activity (M21 [4]) [%] | Activity (M21 [5]) [%] | K [6] [×10⁻³ /s] | fold change (FC) [7] | Activity (M21 [8]) [%] | Activity (M21 [9]) [%] | Activity (M21 [10]) [%] | Activity (M21 [11]) [%]
9 | 6 | 7.1 | 6.8 | CC(C)c1ccccc1OS(=O)(=O)c1ccc(NC(=O)NCC2CCCC2)cc1 |  | 6.6 |  |  |  |  |  | 21.7 | 0.1 | 14.3 | 63.9
10 | 4.7 | 4 | 4.9 | CCCCCNC(=O)Nc1ccc(S(=O)(=O)Oc2ccccc2C(C)C)cc1 |  | 4.6 |  |  |  |  |  | 26.9 | 0.3 | 12.2 | 60.6
11 | 3.9 | 6.2 | 7.4 | CC(C)c1ccccc1OS(=O)(=O)c1ccc(NC(=O)NC2CCCC2)cc1 |  | 6.1 |  |  |  |  |  | 27.2 | 0.1 | 12.5 | 60.2
12 | 3.8 | 5.2 | 6.2 | CC(C)c1ccccc1OS(=O)(=O)c1ccc(NC(=O)CCCCl)cc1 | 55.3 | 5.1 | 25.2 | 19.3 | 0.2 |  |  |  |  |  | 
13 | 1.3 | 7.4 | 14 | O=C(Nc1ccc(S(=O)(=O)Oc2ccccc2I)cc1)NC1CC1 |  | 11 |  |  |  |  |  | 11.5 | 0.1 | 26.9 | 61.5
14 | 0.78 | 2.2 | 4.5 | CC(C)c1ccccc1OS(=O)(=O)c1cccc(NC(=O)CCl)c1 | 64.1 | 3.9 | 18.8 | 17.1 | 0 |  |  |  |  |  | 
15 | 0.68 | 2.7 | 6.3 | CCCNC(=O)Nc1ccc(S(=O)(=O)Oc2ccccc2C(C)C)cc1 |  | 5.1 |  |  |  | 0.027 | 200 | 10 | 0.3 | 25.1 | 64.6
16 | 0.6 | 2.5 | 4.1 | O=C(CCl)Nc1ccc(S(=O)(=O)Oc2ccccc2I)cc1 | 71.1 | 3.9 | 12.1 | 16.5 | 0.3 |  |  |  |  |  | 
